The source of these data is ChEMBL document CHEMBL1127697, “New N alpha-guanidinobenzoyl derivatives of hirudin-54-65 containing stabilized carboxyl or phosphoryl groups on the side chain of phenylalanine-63” (1994).

What all share (type): functional
For experiment [1], the system named is Rattus norvegicus. Briefly: Activated partial thromboplastin time at 1.5 min following intravenous administration in rats at a dose 8 mg/kg. A digest of the protocol:
(§1)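 Sprague-Dawley rats (300–400 g) anesthetized with pentobarbital sodium (60 mg/kg ip). Peptide (1 mL) given iv via cannulated jugular vein. Carotid blood (1.5 mL) drawn 30 min before and at 1.5–60 min after dosing, then centrifuged 15 min at 3000g to platelet-poor plasma. APTT read on a coagulometer: plasma mixed with thromboplastin at 37 °C. Expressed as % of untreated animals; n = 4–6 independent experiments.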

The test system of experiment [2] is Rattus norvegicus. Briefly: Activated partial thromboplastin time at 15 min following intravenous administration in rats at a dose 8 mg/kg. In outline:
as §1

The subject of experiment [3] is Rattus norvegicus. Briefly: Activated partial thromboplastin time at 30 min following intravenous administration in rats at a dose 8 mg/kg. A digest of the protocol: as §1
The species named for experiment [4] is Rattus norvegicus. In words: Concentration that doubles thrombin time (inhibition of fibrin clot) in rats. In outline: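 Plasma was incubated 2 min at 37 °C with inhibitor or vehicle, then thrombin (1.5 NIH/mL) was added and clotting time read on a coagulometer. Value is the µM concentration that doubles thrombin time relative to the no-inhibitor control.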

For experiment [5], the system named is Rattus norvegicus. In words: Activated partial thromboplastin time at 3 min following intravenous administration in rats at a dose 8 mg/kg. In outline:
as §1

The test system of experiment [6] is Rattus norvegicus. In words: Activated partial thromboplastin time at 60 min following intravenous administration in rats at a dose 8 mg/kg. A digest of the protocol:
as §1

The subject of experiment [7] is Rattus norvegicus. Briefly: Activated partial thromboplastin time at 5 min following intravenous administration in rats at a dose 8 mg/kg. A digest of the protocol:
as §1

Residues, ends and D or L forms follow the SMILES beside them.

In the case of `CC[C@H](C)[C@H](NC(=O)C1C2CCC(CC2)N1C(=O)[C@H](CCC(=O)O)NC(=O)[C@H](Cc1ccccc1)NC(=O)[C@H](CC(=O)O)NC(=O)CNC(=O)c1ccc(NC(=N)N)cc1)C(=O)N1CCC[C@H]1C(=O)N[C@@H](CCC(=O)O)C(=O)N[C@@H](CCC(=O)O)C(=O)N[C@@H](Cc1ccc(O)cc1P(=O)(O)O)C(=O)N[C@@H](CC(C)C)C(=O)N[C@H](CCC(=O)O)C(=O)O` (stereo partly drawn), the Baseline in the experiment on Rattus norvegicus [1] was 265%; in the experiment with Rattus norvegicus [2] it was 192%; in the experiment with Rattus norvegicus [3] it was 164%; with Rattus norvegicus [5], 244%; in the experiment on Rattus norvegicus [6], 163%; with Rattus norvegicus [7] it was 217%. Further, in the experiment listed under Rattus norvegicus [4], the Ctt2 was 4 µM.
In the case of `CC[C@H](C)[C@H](NC(=O)C1C2CCC(CC2)N1C(=O)[C@H](CCC(=O)O)NC(=O)[C@H](Cc1ccccc1)NC(=O)[C@H](CC(=O)O)NC(=O)CNC(=O)c1ccc(NC(=N)N)cc1)C(=O)N1CCC[C@H]1C(=O)N[C@@H](CCC(=O)O)C(=O)N[C@@H](CCC(=O)O)C(=O)N[C@@H](Cc1ccc(O)cc1)C(=O)N[C@@H](CC(C)C)C(=O)N[C@H](CCC(=O)O)C(=O)O` (stereo partly drawn), the Baseline came out at 158% in the experiment with Rattus norvegicus [1]; 115% in the experiment on Rattus norvegicus [2]; 111% in the experiment with Rattus norvegicus [3]; 145% in the experiment with Rattus norvegicus [5]; 96% in the experiment with Rattus norvegicus [6]; 133% in the experiment with Rattus norvegicus [7]. In the experiment filed under Rattus norvegicus [4], this compound yielded a Ctt2 of 4.8 µM.
In the case of `CC[C@H](C)[C@H](NC(=O)C1C2CCC(CC2)N1C(=O)[C@H](CCC(=O)O)NC(=O)[C@H](Cc1ccccc1)NC(=O)[C@H](CC(=O)O)NC(=O)CNC(=O)c1ccc(NC(=N)N)cc1)C(=O)N1CCC[C@H]1C(=O)N[C@@H](CCC(=O)O)C(=O)N[C@@H](CCC(=O)O)C(=O)N[C@@H](Cc1ccc(CC(=O)O)cc1)C(=O)N[C@@H](CC(C)C)C(=O)N[C@H](CCC(=O)O)C(=O)O` (stereo partly drawn), the Baseline with Rattus norvegicus [1] is 213%; in the experiment on Rattus norvegicus [2] it was 149%; with Rattus norvegicus [3], 141%; in the experiment with Rattus norvegicus [5], 205%; with Rattus norvegicus [6], 118%; in the experiment on Rattus norvegicus [7], 188%. This compound gave a Ctt2 in the experiment listed under Rattus norvegicus [4] of 1 µM.
With `CC[C@H](C)[C@H](NC(=O)C1C2CCC(CC2)N1C(=O)[C@H](CCC(=O)O)NC(=O)[C@H](Cc1ccccc1)NC(=O)[C@H](CC(=O)O)NC(=O)CNC(=O)c1ccc(NC(=N)N)cc1)C(=O)N1CCC[C@H]1C(=O)N[C@@H](CCC(=O)O)C(=O)N[C@@H](CCC(=O)O)C(=O)N[C@@H](Cc1ccc(P(=O)(O)O)cc1)C(=O)N[C@@H](CC(C)C)C(=O)N[C@H](CCC(=O)O)C(=O)O` (stereo partly drawn), the Baseline worked out at 252% with Rattus norvegicus [1]; 200% in the experiment with Rattus norvegicus [2]; 181% in the experiment on Rattus norvegicus [3]; 225% with Rattus norvegicus [5]; 187% with Rattus norvegicus [6]; 217% in the experiment on Rattus norvegicus [7]. For the same compound, the Ctt2 in the experiment filed under Rattus norvegicus [4] was 2.8 µM.
Regarding `CC[C@H](C)[C@H](NC(=O)C1C2CCC(CC2)N1C(=O)[C@H](CCC(=O)O)NC(=O)[C@H](Cc1ccccc1)NC(=O)[C@H](CC(=O)O)NC(=O)CNC(=O)c1ccc(NC(=N)N)cc1)C(=O)N1CCC[C@H]1C(=O)N[C@@H](CCC(=O)O)C(=O)N[C@@H](CCC(=O)O)C(=O)N[C@@H](Cc1ccc(OP(=O)(O)O)cc1)C(=O)N[C@@H](CC(C)C)C(=O)N[C@H](CCC(=O)O)C(=O)O` (stereo partly drawn), the Baseline in the experiment with Rattus norvegicus [1] is reported as 201%; with Rattus norvegicus [2], 125%; in the experiment on Rattus norvegicus [3] it was 110%; with Rattus norvegicus [5], 162%; in the experiment on Rattus norvegicus [6] it was 107%; in the experiment on Rattus norvegicus [7], 147%. The same compound displayed a Ctt2 in the experiment listed under Rattus norvegicus [4] of 0.9 µM.
Take `CC[C@H](C)[C@H](NC(=O)C1C2CCC(CC2)N1C(=O)[C@H](CCC(=O)O)NC(=O)[C@H](Cc1ccccc1)NC(=O)[C@H](CC(=O)O)NC(=O)CNC(=O)c1ccc(NC(=N)N)cc1)C(=O)N1CCC[C@H]1C(=O)N[C@@H](CCC(=O)O)C(=O)N[C@@H](CCC(=O)O)C(=O)N[C@@H](Cc1ccc(O)cc1)C(=O)N[C@@H](CC(C)C)C(=O)O` (stereo partly drawn) (HELM PEPTIDE1{[N=C(N)Nc1ccc(C(=O)[*:2])cc1].G.D.F.E.[O=C(C1C2CCC(CC2)N1[*:1])[*:2]].I.P.E.E.Y.L}$$$$V2.0): the Baseline in the experiment on Rattus norvegicus [1] was found to be 136%; with Rattus norvegicus [2], 108%; with Rattus norvegicus [3] it was 100%; in the experiment on Rattus norvegicus [5], 123%; in the experiment on Rattus norvegicus [6], 98%; with Rattus norvegicus [7], 115%. Also, the Ctt2 in the experiment listed under Rattus norvegicus [4] is 16.5 µM.
In the experiment listed under Rattus norvegicus [4], `CC[C@H](C)[C@H](NC(=O)C1C2CCC(CC2)N1C(=O)[C@H](CCC(=O)O)NC(=O)C(Cc1ccccc1)NC(=O)[C@H](CC(=O)O)NC(=O)CNC(=O)c1ccc(NC(=N)N)cc1)C(=O)N1CCC[C@H]1C(=O)N[C@@H](CCC(=O)O)C(=O)N[C@@H](CCC(=O)O)C(=O)N[C@H](Cc1ccc(CC(=O)O)cc1)C(=O)N[C@@H](CC(C)C)C(=O)N[C@H](CCC(=O)O)C(=O)O` (stereo in doubt) registered a Ctt2 of 50 µM.
